Active and inactive are the calls of the source.
What was measured:
[1] = test system: MCF7; assay: Growth inhibition of human MCF7 cells at 10 uM after 48 hrs by SRB assay; format: functional, cell-based
Procedure, shortened: (§1)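 MCF-7 or MCF-7/ADR cells seeded at 1 × 10⁴/well, dosed after 24 h with 10 μM compound for 48 h at 37 °C, 5% CO2. Fixed with cold TCA, stained with 0.4% SRB in 1% acetic acid, dye solubilized in 10 mM Tris, absorbance read at 520 nm. Percent inhibition given as mean ± SEM of three experiments.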

[2] = Selectivity for human sigma1 receptor over rat sigma2 receptor
Procedure, shortened: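 Selectivity ratio is the antilog of pKi(σ1) minus pKi(σ2). σ1 binding: Jurkat membranes with [3H](+)-pentazocine (8 nM). σ2 binding: rat cortex membranes with [3H]DTG (5 nM) plus 300 nM (+)-pentazocine. Both run 2 h at 22 °C in 5 mM Tris/HCl pH 7.4, nonspecific binding with 10 μM haloperidol.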

[3] = test system: NCI/ADR-RES; assay: Growth inhibition of human MCF7/ADR cells highly expressing sigma1 receptor at 10 uM after 48 hrs by SRB assay; format: functional, cell-based; procedure, shortened: as §1
[4] = Displacement of [3H]DTG from sigma2 receptor in rat cerebral cortex cell membrane; format: cell membranes
Procedure, shortened: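 Rat cerebral cortex membranes (100-200 μg protein) incubated with [3H]DTG (5 nM) and 300 nM (+)-pentazocine to mask σ1 sites, across a range of test concentrations, 2 h at 22 °C in 5 mM Tris/HCl pH 7.4. Nonspecific binding defined with 10 μM haloperidol. GF/B filtration, scintillation counting. Triplicates; Ki from two to three experiments.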

[5] = Antagonist activity at sigma2 receptor in guinea pig ileum longitudinal muscle assessed as inhibition of 5-HT-induced contractions; format: functional, tissue-based; conditions: Cavia porcellus
Procedure, shortened: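 Longitudinal muscle/myenteric plexus ileum segments from male guinea pigs (300-400 g), 1 g tension, Tyrode's at 37 °C gassed with 95% O2/5% CO2, 1 μM ketanserin present throughout. After 90 min equilibration, three noncumulative 5-HT concentration-response curves; the second is run with test compound. 5-HT contact 1 min, 20 min washes between doses; peak isotonic contraction recorded.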

[6] = target: Sigma non-opioid intracellular receptor 1 (Homo sapiens, UniProt Q99720); assay: Displacement of [3H](+)-pentazocine from sigma1 receptor in human Jurkat cell membrane; format: cell membranes
Sequence of Sigma non-opioid intracellular receptor 1 (Q99720 whole entry): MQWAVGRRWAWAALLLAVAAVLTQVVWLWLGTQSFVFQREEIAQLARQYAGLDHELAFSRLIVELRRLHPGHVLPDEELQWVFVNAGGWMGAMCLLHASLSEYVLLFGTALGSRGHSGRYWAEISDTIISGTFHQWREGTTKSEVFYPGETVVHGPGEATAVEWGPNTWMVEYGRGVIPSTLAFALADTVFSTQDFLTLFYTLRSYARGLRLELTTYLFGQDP

[7] = Cell cycle arrest in human MCF7/ADR cells highly expressing sigma1 receptor assessed as accumulation at G2/M phase at 10 uM after 48 hrs by propidium iodide staining based flow cytometry relative to control; format: functional; conditions: NCI/ADR-RES
Procedure, shortened: (§2)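 MCF-7 or MCF-7/ADR cells (3 × 10⁵/mL) held 48 h at 37 °C, 5% CO2 with 10 μM compound. Fixed in cold 70% ethanol for 15 min on ice, then stained 40 min at 37 °C with PI (50 μg/mL) plus RNase A (0.1 mg/mL) and 0.05% Triton X-100. Flow cytometry over 10000 events; one of three experiments shown.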

[8] = Cell cycle arrest in human MCF7/ADR cells highly expressing sigma1 receptor assessed as accumulation at G0/G1 phase at 10 uM after 48 hrs by propidium iodide staining based flow cytometry relative to control; format: functional; conditions: NCI/ADR-RES; procedure, shortened: as §2
[9] = test system: Mus musculus; assay: Analgesic effect in CD1 mouse at 1 mg/kg, sc by radiant heat tail flick test; format: functional, organism-based; design: dose 1 mg/kg
Procedure, shortened: (§3)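 Male CD-1 mice, 25-35 g. Radiant heat tail flick, IR source aimed at the lower third of the tail. Basal latency (2-3 s) is the mean of two trials 30 min apart. Drug 1 mg/kg sc or vehicle (DMSO 1%) given 30 min before morphine 5.0 mg/kg sc or saline. Read at 30, 60, 90 and 120 min after morphine; cutoff 12 s. Reported as %MPE, mean ± SEM, n=8; ANOVA with Student-Newman-Keuls.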

[10] = Cell cycle arrest in human MCF7/ADR cells highly expressing sigma1 receptor assessed as accumulation at S phase at 10 uM after 48 hrs by propidium iodide staining based flow cytometry relative to control; format: functional; conditions: NCI/ADR-RES; procedure, shortened: as §2
[11] = test system: Mus musculus; assay: Increase in morphine-induced analgesia in CD1 mouse at 1 mg/kg, sc administered 30 mins before morphine challenge measured after 60 to 120 mins post morphine challenge by radiant heat tail flick test; format: functional, organism-based; design: dose 1 mg/kg; procedure, shortened: as §3
[12] = test system: MCF7; assay: Induction of apoptosis in human MCF7 cells at 10 uM after 48 hrs by Annexin V staining based flow cytometry relative to control; format: functional
Procedure, shortened: (§4)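 MCF-7 or MCF-7/ADR cells (3 × 10⁵/mL) exposed to 10 μM compound for 48 h at 37 °C, 5% CO2. Stained with Annexin V-FITC (1:40) for 10 min at room temperature in binding buffer (10 mM Hepes pH 7.4, 140 mM NaCl, 2.5 mM CaCl2), then read by FACS. Reported as % Annexin V+ cells, mean ± SEM of three experiments.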

[13] = test system: MCF7; assay: Cell cycle arrest in human MCF7 cells assessed as accumulation at G0/G1 phase at 10 uM after 48 hrs by propidium iodide staining based flow cytometry relative to control; format: functional; procedure, shortened: as §2
[14] = test system: MCF7; assay: Cell cycle arrest in human MCF7 cells assessed as accumulation at S phase at 10 uM after 48 hrs by propidium iodide staining based flow cytometry relative to control; format: functional; procedure, shortened: as §2
[15] = test system: MCF7; assay: Cell cycle arrest in human MCF7 cells assessed as accumulation at G2/M phase at 10 uM after 48 hrs by propidium iodide staining based flow cytometry relative to control; format: functional; procedure, shortened: as §2
[16] = test system: NCI/ADR-RES; assay: Induction of apoptosis in human MCF7/ADR cells highly expressing sigma1 receptor at 10 uM after 48 hrs by Annexin V staining based flow cytometry relative to control; format: functional; procedure, shortened: as §4
[17] = Growth inhibition of human MCF7/ADR cells highly expressing sigma1 receptor after 48 hrs by SRB assay; format: functional; conditions: NCI/ADR-RES
Procedure, shortened: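 Cells seeded at 1 × 10⁴/well; after 24 h, compound (10 nM-10 μM) added in quadruplicate for 48 h at 37 °C, 5% CO2, with a time-zero plate read. TCA fixation, 0.4% SRB stain, absorbance at 520 nm. GI50 is the concentration halving net protein increase, interpolated from % growth versus log concentration; mean of triplicates.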

| SMILES | Ki selectivity ratio (sigma2/sigma1) [2] | IC50 [5] [nM] | Ki [6] [nM] | Activity [1] | Activity [3] | pKi [4] | further results |
| --- | --- | --- | --- | --- | --- | --- | --- |
| O=C(CCCN1CCC(O)(c2ccc(Cl)cc2)CC1)c1ccc(F)cc1 [HALOPERIDOL] | – | – | – | – | – | 6.95 | – |
| O=C1CC(C2CCN(Cc3ccccc3)CC2)Sc2ccccc21 (racemic) | – | – | – | inactive | Active | 5.81 | Activity [7]: 24.4%; Activity [8]: 61.5%; Activity [9]: inactive; Activity [10]: 13.9%; Activity [11]: Active |
| O=C1CC2(CCN(Cc3ccccc3)CC2)Oc2ccccc21 | 1440 | 7200 | 0.209 | inactive | Active | 6.52 | GI50 [17]: 10000 nM |
| c1ccc(CN2CCC3(CCc4ccccc4C3)CC2)cc1 | 32 | > 10000 | 0.437 | – | – | 7.85 | – |
| c1ccc(CN2CCC3(CCc4ccccc4O3)CC2)cc1 | 36 | – | – | – | – | 7.66 | pKi ([6]; jurkat): 9.21 |

Continued, in another order:

| Ki selectivity ratio (sigma2/sigma1) [2] | IC50 [5] [nM] | Ki [6] [nM] | SMILES | Activity [1] | Activity [3] | pKi [4] | further results |
| --- | --- | --- | --- | --- | --- | --- | --- |
| 76 | – | – | O=C1CC(C2CCN(CCc3ccccc3)CC2)Oc2ccccc21 (racemic) | inactive | Active | 8.08 | – |
| 1000 | 8400 | 0.0575 | c1ccc(CN2CCC(C3CCc4ccccc4S3)CC2)cc1 (racemic) | inactive | Active | 7.24 | – |
| 2510 | > 10000 | 0.0891 | c1ccc(CN2CCC3(CC2)OCc2ccccc2S3)cc1 | inactive | Active | 6.65 | – |
| 2340 | 3900 | 0.0977 | c1ccc(CN2CCC3(CC2)OCc2ccccc2O3)cc1 | inactive | Active | 6.64 | – |
| 2630 | – | – | O=C1CC(C2CCN(Cc3ccccc3)CC2)Oc2ccccc21 (racemic) | inactive | Active | 6.76 | Activity [7]: 23.3%; Activity [8]: 62.7%; Activity [10]: 14% |
| 676 | 6300 | 0.589 | c1ccc(CN2CCC3(CCc4ccccc4S3)CC2)cc1 [SPIPETHIANE] | inactive | Active | 6.4 | Activity [12]: 2.7%; Activity [7]: 24.8%; Activity [8]: 55.1%; Activity [13]: 73%; Activity [14]: 10%; Activity [15]: 17%; Activity [10]: 20.1%; Activity [16]: 5.4% |

— ChEMBL document CHEMBL1156820, “Novel highly potent and selective sigma 1 receptor antagonists related to spipethiane” (J Med Chem, 2010)
